Assay results published in ChEMBL document CHEMBL5696442, “Discovery of type II inhibitors of TGFβ-activated kinase 1 (TAK1) and mitogen-activated protein kinase kinase kinase kinase 2 (MAP4K2)” (J Med Chem, 2015).
The source made the active and inactive calls. No cut-off for these calls is given here.

Experiments:
[1] = biological target: Serine/threonine-protein kinase Nek7 (Homo sapiens) (UniProt Q8TDX7); assay: Inhibition of NEK7 Lys2 labeling site harbouring DIKPANVFITATGVVK in human Huh-7 cell lysate at 1 uM by KiNativ Profiling analysis relative to control; assay type: subcellular
[2] = biological target: T1, Serine/threonine-protein kinase D2 (Homo sapiens) (UniProt Q9BZL6); assay: Inhibition of PKD2 Lys2 labeling site in human Huh-7 cell lysate at 1 uM by KiNativ Profiling analysis relative to control; assay type: subcellular
T1 sequence (whole entry): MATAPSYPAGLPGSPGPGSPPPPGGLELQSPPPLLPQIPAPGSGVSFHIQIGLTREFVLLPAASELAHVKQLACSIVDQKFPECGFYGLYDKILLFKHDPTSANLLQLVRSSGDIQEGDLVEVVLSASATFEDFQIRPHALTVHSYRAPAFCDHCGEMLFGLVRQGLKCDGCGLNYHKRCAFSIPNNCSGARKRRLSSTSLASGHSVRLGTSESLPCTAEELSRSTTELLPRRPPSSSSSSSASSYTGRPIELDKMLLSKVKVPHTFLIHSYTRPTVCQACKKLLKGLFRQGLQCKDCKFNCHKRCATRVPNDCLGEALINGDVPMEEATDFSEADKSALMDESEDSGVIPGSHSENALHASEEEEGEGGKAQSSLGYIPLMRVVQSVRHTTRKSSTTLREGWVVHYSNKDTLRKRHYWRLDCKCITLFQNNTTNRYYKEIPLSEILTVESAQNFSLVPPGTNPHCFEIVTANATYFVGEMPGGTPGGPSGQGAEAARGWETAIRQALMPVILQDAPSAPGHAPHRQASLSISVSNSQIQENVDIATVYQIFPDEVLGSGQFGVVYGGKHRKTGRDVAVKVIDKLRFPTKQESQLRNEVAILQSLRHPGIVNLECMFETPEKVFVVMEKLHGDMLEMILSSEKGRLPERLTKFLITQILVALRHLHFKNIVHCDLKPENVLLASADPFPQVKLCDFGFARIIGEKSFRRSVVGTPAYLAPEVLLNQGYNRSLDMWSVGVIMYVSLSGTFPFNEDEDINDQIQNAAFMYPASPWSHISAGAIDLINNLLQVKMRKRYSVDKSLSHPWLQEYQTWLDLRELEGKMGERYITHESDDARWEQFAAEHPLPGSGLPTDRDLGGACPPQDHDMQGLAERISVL

[3] = biological target: Ribosomal protein S6 kinase alpha-1 (Homo sapiens) (UniProt Q15418); assay: Inhibition of RSK1 domain 1 Lys2 labeling site harbouring DLKPENILLDEEGHIKLTDFGLSK in human Huh-7 cell lysate at 1 uM by KiNativ Profiling analysis relative to control; assay type: subcellular
[4] = biological target: Cyclin-dependent kinase 1 (Homo sapiens) (UniProt P06493); assay: Inhibition of CDC2 Lys2 labeling site in human Huh-7 cells at 1 uM by KiNativ Profiling analysis relative to control; assay type: cell-based
Chain of Cyclin-dependent kinase 1 (Homo sapiens) (P06493 whole entry, looked up): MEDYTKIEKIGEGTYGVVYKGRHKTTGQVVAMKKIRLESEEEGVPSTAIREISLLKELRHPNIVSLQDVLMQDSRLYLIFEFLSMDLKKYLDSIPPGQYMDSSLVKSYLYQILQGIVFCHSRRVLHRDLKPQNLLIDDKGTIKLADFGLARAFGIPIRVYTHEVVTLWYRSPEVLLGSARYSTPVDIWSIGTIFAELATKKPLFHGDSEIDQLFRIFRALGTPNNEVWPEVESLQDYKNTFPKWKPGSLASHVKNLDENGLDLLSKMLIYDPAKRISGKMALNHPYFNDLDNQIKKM

[5] = biological target: DNA-PK/Ku70/Ku85 (Homo sapiens) (UniProt P78527+P12956+P13010); assay: Inhibition of DNAPK ATP labeling site harbouring KGGSWIQEINVAEK in human Huh-7 cells at 1 uM by KiNativ Profiling analysis relative to control; assay type: cell-based
[6] = biological target: Ribosomal protein S6 kinase alpha-4 (Homo sapiens) (UniProt O75676); assay: Inhibition of MSK2 domain1 Lys2 labeling site in human A-375 cells at 5 uM by KiNativ Profiling analysis relative to control; assay type: cell-based
[7] = biological target: 5'-AMP-activated protein kinase catalytic subunit alpha-1 (Homo sapiens) (UniProt Q13131); assay: Inhibition of AMPKa1 Lys2 labeling site in human A-375 cells at 0.5 uM by KiNativ Profiling analysis relative to control; assay type: cell-based
Chain of 5'-AMP-activated protein kinase catalytic subunit alpha-1 (Homo sapiens) (Q13131 whole entry, looked up): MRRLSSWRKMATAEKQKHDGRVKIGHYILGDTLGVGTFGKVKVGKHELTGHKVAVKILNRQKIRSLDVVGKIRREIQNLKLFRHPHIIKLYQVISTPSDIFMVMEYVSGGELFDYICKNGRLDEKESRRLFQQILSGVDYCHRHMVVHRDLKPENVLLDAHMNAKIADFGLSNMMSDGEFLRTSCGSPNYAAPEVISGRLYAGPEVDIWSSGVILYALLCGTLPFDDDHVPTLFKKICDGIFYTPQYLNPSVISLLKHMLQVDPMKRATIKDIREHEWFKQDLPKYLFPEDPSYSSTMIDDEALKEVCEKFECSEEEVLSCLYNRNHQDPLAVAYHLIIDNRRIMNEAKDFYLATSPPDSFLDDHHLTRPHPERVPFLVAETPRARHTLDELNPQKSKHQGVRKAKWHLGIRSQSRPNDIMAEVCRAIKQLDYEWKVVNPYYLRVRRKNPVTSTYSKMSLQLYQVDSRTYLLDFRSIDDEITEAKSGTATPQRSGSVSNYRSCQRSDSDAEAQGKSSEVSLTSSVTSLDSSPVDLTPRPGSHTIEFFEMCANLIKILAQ
Method in brief: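 Intact A375 melanoma cells were treated with compound at 5 or 0.5 μM, then lysed. Lysate kinases were labeled with a lysine-reactive ATP or ADP-biotin probe (KiNativ). Inhibition is read as protection of each kinase labeling site from probe labeling.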

[8] = biological target: Serine/threonine-protein kinase 32C (Homo sapiens) (UniProt Q86UX6); assay: Inhibition of YANK3 Lys2 labeling site in human A-375 cells at 0.05 uM by KiNativ Profiling analysis relative to control; assay type: cell-based
[9] = biological target: Cyclin-G-associated kinase (Homo sapiens) (UniProt O14976); assay: Inhibition of GAK (unknown origin) at 1 uM by Ambit Kinomescan binding assay relative to control; values are per cent of control
Chain of Cyclin-G-associated kinase (Homo sapiens) (O14976 whole entry): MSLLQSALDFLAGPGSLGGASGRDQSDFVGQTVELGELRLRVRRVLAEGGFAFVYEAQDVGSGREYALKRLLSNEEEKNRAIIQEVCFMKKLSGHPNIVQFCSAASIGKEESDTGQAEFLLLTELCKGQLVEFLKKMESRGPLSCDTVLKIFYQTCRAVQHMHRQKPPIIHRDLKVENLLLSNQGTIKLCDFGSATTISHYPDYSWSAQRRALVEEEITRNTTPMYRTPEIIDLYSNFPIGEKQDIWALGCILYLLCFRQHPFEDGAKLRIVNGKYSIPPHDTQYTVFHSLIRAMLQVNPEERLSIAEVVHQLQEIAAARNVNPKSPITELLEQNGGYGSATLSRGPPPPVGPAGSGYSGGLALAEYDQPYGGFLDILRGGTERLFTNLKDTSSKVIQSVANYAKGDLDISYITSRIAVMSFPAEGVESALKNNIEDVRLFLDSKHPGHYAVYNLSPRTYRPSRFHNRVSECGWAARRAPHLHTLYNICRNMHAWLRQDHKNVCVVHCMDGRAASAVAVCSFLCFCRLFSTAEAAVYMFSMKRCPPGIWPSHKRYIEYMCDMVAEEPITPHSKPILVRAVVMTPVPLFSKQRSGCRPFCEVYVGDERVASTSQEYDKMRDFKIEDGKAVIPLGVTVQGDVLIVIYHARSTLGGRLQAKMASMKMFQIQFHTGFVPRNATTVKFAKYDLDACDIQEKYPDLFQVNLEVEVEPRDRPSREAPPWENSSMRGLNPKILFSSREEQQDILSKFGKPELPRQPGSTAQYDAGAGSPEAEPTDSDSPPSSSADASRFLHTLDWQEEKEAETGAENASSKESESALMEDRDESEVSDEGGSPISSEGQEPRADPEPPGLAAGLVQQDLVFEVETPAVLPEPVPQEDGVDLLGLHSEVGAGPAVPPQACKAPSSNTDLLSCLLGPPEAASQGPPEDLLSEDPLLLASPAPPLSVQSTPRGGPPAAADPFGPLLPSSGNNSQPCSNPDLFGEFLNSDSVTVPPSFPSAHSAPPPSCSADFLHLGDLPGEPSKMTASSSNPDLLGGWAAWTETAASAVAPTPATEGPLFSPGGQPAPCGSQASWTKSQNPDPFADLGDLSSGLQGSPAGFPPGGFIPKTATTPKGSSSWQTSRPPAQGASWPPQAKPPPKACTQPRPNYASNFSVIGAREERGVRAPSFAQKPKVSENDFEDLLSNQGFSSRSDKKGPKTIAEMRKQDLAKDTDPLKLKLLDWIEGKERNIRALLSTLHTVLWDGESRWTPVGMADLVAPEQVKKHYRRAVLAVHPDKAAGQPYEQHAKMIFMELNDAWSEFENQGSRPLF

[10] = biological target: Serine/threonine-protein kinase Nek5 (Homo sapiens) (UniProt Q6P3R8); assay: Inhibition of NEK5 (unknown origin) at 1 uM by Ambit Kinomescan binding assay relative to control; values are per cent of control
Chain of Serine/threonine-protein kinase Nek5 (Homo sapiens) (Q6P3R8 whole entry): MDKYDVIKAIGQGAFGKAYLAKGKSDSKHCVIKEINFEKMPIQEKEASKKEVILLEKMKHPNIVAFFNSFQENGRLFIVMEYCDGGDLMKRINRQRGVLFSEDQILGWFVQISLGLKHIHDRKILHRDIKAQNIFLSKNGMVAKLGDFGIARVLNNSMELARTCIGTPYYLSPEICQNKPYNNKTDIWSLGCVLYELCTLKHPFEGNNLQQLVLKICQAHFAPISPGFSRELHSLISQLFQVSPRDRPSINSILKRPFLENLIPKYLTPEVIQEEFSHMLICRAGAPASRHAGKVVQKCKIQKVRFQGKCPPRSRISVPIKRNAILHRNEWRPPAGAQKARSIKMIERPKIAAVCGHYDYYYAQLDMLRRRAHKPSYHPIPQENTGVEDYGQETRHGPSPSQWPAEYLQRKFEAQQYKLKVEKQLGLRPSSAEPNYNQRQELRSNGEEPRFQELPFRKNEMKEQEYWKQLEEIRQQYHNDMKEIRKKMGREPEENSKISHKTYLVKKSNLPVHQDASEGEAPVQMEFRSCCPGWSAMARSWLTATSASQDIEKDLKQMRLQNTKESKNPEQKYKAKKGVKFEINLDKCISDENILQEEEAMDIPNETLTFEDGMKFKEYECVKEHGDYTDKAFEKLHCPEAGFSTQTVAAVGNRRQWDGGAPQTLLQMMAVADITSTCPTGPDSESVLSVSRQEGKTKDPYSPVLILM

[11] = biological target: Protein kinase C delta type (Homo sapiens) (UniProt Q05655); assay: Inhibition of PRKCD (unknown origin) at 10 uM by Ambit Kinomescan binding assay
Chain of Protein kinase C delta type (Homo sapiens) (Q05655 whole entry, looked up): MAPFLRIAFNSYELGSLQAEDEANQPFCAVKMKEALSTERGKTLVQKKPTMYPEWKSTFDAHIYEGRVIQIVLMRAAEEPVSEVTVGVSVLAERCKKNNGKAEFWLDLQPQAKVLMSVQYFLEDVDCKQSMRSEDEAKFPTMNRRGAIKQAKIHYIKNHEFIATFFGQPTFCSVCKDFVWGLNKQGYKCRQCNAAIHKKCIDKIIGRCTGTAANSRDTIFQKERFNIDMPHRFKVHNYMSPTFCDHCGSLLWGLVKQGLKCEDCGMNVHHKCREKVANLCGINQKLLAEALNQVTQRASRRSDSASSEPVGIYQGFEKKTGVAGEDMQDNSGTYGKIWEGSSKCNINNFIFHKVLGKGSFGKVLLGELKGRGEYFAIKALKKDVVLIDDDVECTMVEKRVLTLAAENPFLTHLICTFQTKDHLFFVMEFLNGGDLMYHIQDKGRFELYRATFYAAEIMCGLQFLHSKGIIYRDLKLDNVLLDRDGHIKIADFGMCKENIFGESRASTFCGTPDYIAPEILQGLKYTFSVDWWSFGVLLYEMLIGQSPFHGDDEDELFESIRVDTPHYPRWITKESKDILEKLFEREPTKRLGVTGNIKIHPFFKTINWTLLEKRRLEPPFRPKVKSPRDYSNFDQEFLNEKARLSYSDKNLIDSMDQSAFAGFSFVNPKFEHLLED

[12] = biological target: Tyrosine-protein kinase Fes/Fps (Homo sapiens, UniProt P07332); assay: Inhibition of FES K1 labeling site in human Huh-7 cells at 10 uM by KiNativ Profiling analysis relative to control; assay type: cell-based
[13] = biological target: Serine/threonine-protein kinase Nek6 (Homo sapiens) (UniProt Q9HC98); assay: Inhibition of NEK6 ACT labeling site in human Huh-7 cells at 10 uM by KiNativ Profiling analysis relative to control; assay type: cell-based
[14] = Inhibition of […] ATP labeling site in human Huh-7 cells at 10 uM by KiNativ Profiling analysis relative to control; conditions: condition cancer
[15] = biological target: AMPK alpha1/alpha2 (Homo sapiens) (UniProt P54646+Q13131); assay: Inhibition of AMPK alpha 1/2 K1 labeling site in human Huh-7 cells at 1 uM by KiNativ Profiling analysis relative to control; assay type: cell-based
[16] = biological target: T2, Dual specificity mitogen-activated protein kinase kinase 4 (Homo sapiens) (UniProt P45985); assay: Inhibition of MAP2K4 K2 labeling site harbouring IIHRDIKPSNILLDR in human Huh-7 cells at 1 uM by KiNativ Profiling analysis relative to control; assay type: cell-based
T2 sequence (whole entry): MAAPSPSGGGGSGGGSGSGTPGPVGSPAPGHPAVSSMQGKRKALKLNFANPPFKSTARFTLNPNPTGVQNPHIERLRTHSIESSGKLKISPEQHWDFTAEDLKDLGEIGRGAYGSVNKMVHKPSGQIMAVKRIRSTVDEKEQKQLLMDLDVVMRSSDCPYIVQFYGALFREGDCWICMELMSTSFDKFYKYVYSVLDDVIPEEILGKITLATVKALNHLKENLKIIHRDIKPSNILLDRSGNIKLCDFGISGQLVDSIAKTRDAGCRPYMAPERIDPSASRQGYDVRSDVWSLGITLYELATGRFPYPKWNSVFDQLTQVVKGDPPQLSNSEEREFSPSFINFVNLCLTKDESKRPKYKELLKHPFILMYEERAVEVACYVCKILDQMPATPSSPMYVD

[17] = biological target: Vascular endothelial growth factor receptor 1 (Homo sapiens) (UniProt P17948); assay: Inhibition of FLT1 (unknown origin) at 10 uM by Ambit Kinomescan binding assay relative to control; values are per cent of control
Chain of Vascular endothelial growth factor receptor 1 (Homo sapiens) (P17948 whole entry): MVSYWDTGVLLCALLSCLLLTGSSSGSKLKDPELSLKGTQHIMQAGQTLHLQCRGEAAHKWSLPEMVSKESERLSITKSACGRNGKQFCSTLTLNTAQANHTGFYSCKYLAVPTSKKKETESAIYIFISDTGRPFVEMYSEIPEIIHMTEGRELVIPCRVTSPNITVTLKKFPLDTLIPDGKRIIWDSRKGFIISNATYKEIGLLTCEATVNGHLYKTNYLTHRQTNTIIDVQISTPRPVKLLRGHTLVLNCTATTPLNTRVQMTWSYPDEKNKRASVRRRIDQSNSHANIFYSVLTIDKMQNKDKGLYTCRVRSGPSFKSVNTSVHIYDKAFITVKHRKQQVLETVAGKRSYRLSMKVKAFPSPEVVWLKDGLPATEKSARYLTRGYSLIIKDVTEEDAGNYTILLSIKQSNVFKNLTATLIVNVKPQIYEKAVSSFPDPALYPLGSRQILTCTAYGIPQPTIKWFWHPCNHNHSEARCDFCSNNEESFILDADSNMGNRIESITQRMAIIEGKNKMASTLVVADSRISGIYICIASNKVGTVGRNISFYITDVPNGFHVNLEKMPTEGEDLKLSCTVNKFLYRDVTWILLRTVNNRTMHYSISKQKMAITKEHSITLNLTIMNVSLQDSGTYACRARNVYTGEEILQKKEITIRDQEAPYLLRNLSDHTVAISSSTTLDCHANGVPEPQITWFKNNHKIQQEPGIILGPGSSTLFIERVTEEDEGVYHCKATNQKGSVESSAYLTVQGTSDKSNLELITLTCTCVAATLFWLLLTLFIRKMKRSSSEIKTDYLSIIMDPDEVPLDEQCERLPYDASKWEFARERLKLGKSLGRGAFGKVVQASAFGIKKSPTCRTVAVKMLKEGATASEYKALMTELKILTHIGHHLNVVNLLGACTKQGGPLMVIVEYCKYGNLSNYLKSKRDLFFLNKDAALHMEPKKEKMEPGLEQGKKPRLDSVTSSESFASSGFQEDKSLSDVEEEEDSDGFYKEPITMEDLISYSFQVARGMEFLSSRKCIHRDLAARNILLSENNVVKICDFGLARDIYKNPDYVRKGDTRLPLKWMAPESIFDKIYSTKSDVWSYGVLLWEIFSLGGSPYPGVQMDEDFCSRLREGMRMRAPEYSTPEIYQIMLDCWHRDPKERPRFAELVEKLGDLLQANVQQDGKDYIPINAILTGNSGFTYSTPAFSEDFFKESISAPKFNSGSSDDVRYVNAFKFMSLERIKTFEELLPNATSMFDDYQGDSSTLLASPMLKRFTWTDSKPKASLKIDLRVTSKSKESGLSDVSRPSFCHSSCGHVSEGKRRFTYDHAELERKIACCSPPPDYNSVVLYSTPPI

CNc1cc(Oc2cc(C(=O)Nc3cc(N4CCN(C)CC4)cc(C(F)(F)F)c3)ccc2C)ncn1
inhibition [1]: -5%
inhibition [2]: -3.5%
inhibition [3]: 3.1%
inhibition [4]: 5%
inhibition [5]: 71.1%

CCN1CCN(Cc2ccc(NC(=O)c3ccc(C)c(/C=C/c4cnc5[nH]ccc5c4OC)c3)cc2C(F)(F)F)CC1
inhibition [6]: 9%
inhibition [7]: -8.2%
inhibition [8]: -4.2%
residual activity [9]: 7%
residual activity [10]: 47%

CCN1CCN(Cc2ccc(NC(=O)c3ccc(C)c(Oc4ccnc5[nH]ccc45)c3)cc2C(F)(F)F)CC1
inhibition [11]: inactive
inhibition [12]: 72.6%
inhibition [13]: -3%
inhibition at 10 µM [14]: -5.1%
inhibition [15]: 29.8%
inhibition [16]: -0.9%
percent of control [17]: 1.6%
